Data reported in ChEMBL document CHEMBL4052594, “Discovery of Pyrrolidine-Containing GPR40 Agonists: Stereochemistry Effects a Change in Binding Mode” (J Med Chem, 2017).

What was measured:
[1] = molecular target: Free fatty acid receptor 1 (Mus musculus) (UniProt Q76JU9); experiment: Intrinsic activity at mouse GPR40 expressed in CHO-A12 cells assessed as increase in intracellular calcium flux at 8.3 uM measured for 100 secs by FLIPR assay […]; format: functional, cell-based
[2] = molecular target: Free fatty acid receptor 1 (Mus musculus, UniProt Q76JU9); experiment: Agonist activity at mouse GPR40 expressed in CHO-A12 cells assessed as increase in intracellular calcium flux measured for 100 secs by FLIPR assay; format: functional, cell-based
Sequence of Free fatty acid receptor 1 (Mus musculus, UniProt Q76JU9) (Q76JU9 whole entry): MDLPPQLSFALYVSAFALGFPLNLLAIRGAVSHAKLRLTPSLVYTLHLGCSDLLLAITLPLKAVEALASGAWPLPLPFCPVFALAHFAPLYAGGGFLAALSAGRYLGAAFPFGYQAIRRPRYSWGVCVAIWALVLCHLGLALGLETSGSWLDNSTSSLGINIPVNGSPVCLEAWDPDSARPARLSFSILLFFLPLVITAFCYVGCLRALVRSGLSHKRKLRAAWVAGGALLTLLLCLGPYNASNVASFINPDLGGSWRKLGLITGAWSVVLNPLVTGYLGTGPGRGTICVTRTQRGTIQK

[3] = molecular target: T1, Free fatty acid receptor 1 (Homo sapiens, UniProt O14842); experiment: Agonist activity at human GPR40 expressed in CHO-A12 cells assessed as increase in intracellular calcium flux measured for 100 secs by FLIPR assay; format: functional, cell-based
T1 sequence (O14842 whole entry): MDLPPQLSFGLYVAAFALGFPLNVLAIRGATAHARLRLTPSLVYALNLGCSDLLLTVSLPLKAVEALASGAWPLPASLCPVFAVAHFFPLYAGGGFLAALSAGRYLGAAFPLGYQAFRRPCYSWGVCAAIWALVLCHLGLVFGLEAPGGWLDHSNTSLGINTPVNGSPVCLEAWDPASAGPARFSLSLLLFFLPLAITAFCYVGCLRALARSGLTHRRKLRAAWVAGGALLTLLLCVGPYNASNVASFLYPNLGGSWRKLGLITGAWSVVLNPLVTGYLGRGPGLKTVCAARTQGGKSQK

[4] = molecular target: T1, Free fatty acid receptor 1; experiment: Binding affinity to human GPR40 expressed in HEK293 cell membranes after 1 hr by radioligand displacement based scintillation counting method
How it was run: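 Binding of human GPR40 measured as Ki against a radioligand. Mean of at least two runs. Displacement of the label appears as a negative slope and potentiation as a positive one.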

[5] = molecular target: T2, Peroxisome proliferator-activated receptor gamma (Homo sapiens, UniProt P37231); experiment: Transactivation of human Gal4 fused PPARgamma-LBD expressed in HEK293 cells after 18 hrs by luciferase reporter gene assay; format: cell-based
T2 sequence (P37231 whole entry): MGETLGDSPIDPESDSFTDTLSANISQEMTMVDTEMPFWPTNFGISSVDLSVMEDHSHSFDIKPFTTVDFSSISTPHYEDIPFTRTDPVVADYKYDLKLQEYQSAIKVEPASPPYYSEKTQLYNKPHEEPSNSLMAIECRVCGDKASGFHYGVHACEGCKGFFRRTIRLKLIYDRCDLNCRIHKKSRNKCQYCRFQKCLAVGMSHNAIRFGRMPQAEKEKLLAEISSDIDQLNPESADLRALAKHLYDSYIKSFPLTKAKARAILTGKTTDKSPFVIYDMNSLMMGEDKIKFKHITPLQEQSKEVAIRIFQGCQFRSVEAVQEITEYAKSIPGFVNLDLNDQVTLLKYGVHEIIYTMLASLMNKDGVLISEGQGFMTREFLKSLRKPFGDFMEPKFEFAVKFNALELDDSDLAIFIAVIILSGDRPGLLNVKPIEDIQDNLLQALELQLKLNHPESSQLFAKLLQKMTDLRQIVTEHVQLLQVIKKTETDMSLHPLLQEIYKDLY
How it was run: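 Gal4 gene reporter transactivation assay for PPARγ; EC50 and Ymax reported.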

[6] = molecular target: T3, PPARgamma (Homo sapiens, UniProt P37231); experiment: Transactivation of human Gal4 fused PPARgamma-LBD expressed in HEK293 cells at 4.8 uM after 18 hrs by luciferase reporter gene assay relative to […]; format: cell-based; settings: HEK293 cells expressing Gal4-fused human PPARgamma-LBD
T3 sequence (P37231 whole entry): T2 sequence (P37231 whole entry)

Sequence of Free fatty acid receptor 1 (Mus musculus) (Q76JU9 whole entry): as the sequence (Q76JU9 whole entry) above

| Intrinsic activity [1] [%] | EC50 [2] [nM] | EC50 [3] [nM] | Ki [4] [nM] | EC50 [5] [nM] | SMILES | Activity ([5]; human, hek293, 18 h) | Emax at 18 h, 4.8 µM [6] [%] |
| --- | --- | --- | --- | --- | --- | --- | --- |
| 70 | 14000 | 8900 |  |  | Cc1cc(OCc2ccc(Cl)cc2Cl)ccc1N1CCC[C@H]1CC(=O)O |  |  |
| 41 | 170 |  | 39 |  | COc1ccc(Oc2ccc(N3C[C@@H](C(F)(F)F)C[C@H]3CC(=O)O)cc2)c(C)c1 |  |  |
|  | > 33000 | 6200 |  |  | Cc1ccccc1Cc1ccc(N2[C@H](CC(=O)O)CC[C@@H]2C)cc1 |  |  |
|  | > 17000 | 6500 |  |  | CC(C)(C)c1ccccc1Oc1ccc(N2CCC[C@H]2CC(=O)O)cc1 |  |  |
|  | > 17000 | 880 |  |  | O=C(O)C[C@H]1CCCN1c1ccc(OCc2ccc(Cl)cc2Cl)cc1 |  |  |
|  | > 17000 | 13000 |  |  | O=C(O)C[C@H]1CCN1c1ccc(OCc2ccc(Cl)cc2Cl)cc1 |  |  |
|  | > 16000 | 2100 |  |  | O=C(O)C1CCN(c2ccc(OCc3ccc(Cl)cc3Cl)cc2)C1 (stereo not given) |  |  |
|  | > 33000 | 11000 |  |  | Cc1ccccc1Cc1ccc(N2CC[C@H](c3ccccc3)[C@H]2CC(=O)O)cc1 |  |  |
| 160 | 1900 | 220 | 310 |  | COc1ccc(F)c(-c2ccc(Cc3ccc(N4CCC[C@H]4CC(=O)O)cc3)c(C)c2)c1 |  |  |
| 210 | 53 | 150 |  |  | COc1ccc(F)c(-c2ccc(Cc3ccc(N4C[C@@H](C(F)(F)F)C[C@@H]4CC(=O)O)cc3)c(C)c2)c1 |  |  |
| 44 | 740 | 170 |  |  | O=C(O)C[C@@H]1C[C@H](C(F)(F)F)CN1c1ccc(Oc2ccccc2OC(F)(F)F)cc1 |  |  |
| 27 | 1900 | 120 | 310 |  | Cc1ccccc1Cc1ccc(N2CC[C@H](C)[C@H]2CC(=O)O)cc1 |  |  |
| 36 | 270 | 82 |  |  | Cc1cccc(C)c1Oc1ccc(N2C[C@@H](C(F)(F)F)C[C@H]2CC(=O)O)cc1 |  |  |
| 100 | 500 | 110 | 60 |  | Cc1cccc(Oc2ccc(N3C[C@@H](C(F)(F)F)C[C@H]3CC(=O)O)cc2)c1C |  |  |
|  | > 33000 | > 33000 |  |  | Cc1ccccc1COc1ccc(N2CCC[C@H]2CC(=O)O)cc1C |  |  |
|  | > 33000 | 1700 |  |  | CCOc1ccccc1Oc1ccc(N2CCC[C@H]2CC(=O)O)cc1 |  |  |
|  | > 33000 | 220 |  |  | O=C(O)C[C@@H]1CCCN1c1ccc(OCc2ccc(Cl)cc2Cl)cn1 |  |  |
| 83 | 3000 | 310 |  |  | COc1ccc(F)c(-c2cccc(Oc3ccc(N4CCC[C@H]4CC(=O)O)cc3)c2C)c1 |  |  |
| 50 | 6900 | 150 | 1300 |  | O=C(O)C[C@@H]1CCCN1c1ccc(Oc2ccccc2F)cc1 |  |  |
|  | > 33000 | 5000 |  |  | O=C(O)C1CC(=O)N(c2ccc(OCc3ccc(Cl)cc3Cl)cc2)C1 (stereo not given) |  |  |
| 120 | 3200 | 360 |  |  | O=C(O)C[C@@H]1CCCN1c1ccc(Oc2ccc(Cl)cc2Cl)cc1 |  |  |
| 42 | 1300 | 310 |  |  | O=C(O)C[C@@H]1C[C@H](C(F)(F)F)CN1c1ccc(Oc2ccccc2C(F)(F)F)cc1 |  |  |
|  | > 33000 | > 33000 |  |  | Cc1ccccc1S(=O)(=O)c1ccc(N2CCC[C@H]2CC(=O)O)cc1 |  |  |
|  | > 33000 | 1300 |  |  | CN(C)c1cccc(Oc2ccc(N3CCC[C@H]3CC(=O)O)cc2)c1 |  |  |
|  | > 17000 | 570 |  |  | Cc1ccccc1Sc1ccc(N2CCC[C@H]2CC(=O)O)cc1 |  |  |
|  | > 33000 | 11000 |  |  | O=C(O)CC1CCCCCN1c1ccc(OCc2ccc(Cl)cc2Cl)cc1 (single isomer, unassigned; enantiomer 2) |  |  |

| Intrinsic activity [1] [%] | EC50 [2] [nM] | EC50 [3] [nM] | Ki [4] [nM] | EC50 [5] [nM] | SMILES | Activity ([5]; human, hek293, 18 h) | Emax at 18 h, 4.8 µM [6] [%] |
| --- | --- | --- | --- | --- | --- | --- | --- |
|  | > 33000 | 74 | 180 |  | Cc1ccccc1Cc1ccc(N2C[C@@H](F)C[C@H]2CC(=O)O)cc1 |  |  |
|  | > 33000 | 520 |  |  | COc1ccc(Oc2ccc(N3CCC[C@H]3CC(=O)O)cc2)cc1 |  |  |
| 76 | 960 |  | 9000 |  | CO[C@H]1C[C@@H](CC(=O)O)N(c2ccc(Oc3ccccc3C)cc2)C1 |  |  |
| 43 | 1100 | 140 | 360 |  | Cc1ccccc1Cc1ccc(N2C[C@@H](C)C[C@H]2CC(=O)O)cc1 |  |  |
| 34 | 1500 | 120 | 10 |  | Cc1cc(OCc2ccccc2)ccc1Oc1ccc(N2C[C@@H](C(F)(F)F)C[C@H]2CC(=O)O)cc1 |  |  |
|  | > 33000 | 150 | 1300 |  | Cc1ccccc1Cc1ccc(N2CCC[C@H]2CC(=O)O)cc1 | Not Active |  |
|  | > 33000 | > 33000 |  |  | Cc1ccccc1[S+]([O-])c1ccc(N2CCC[C@H]2CC(=O)O)cc1 (mixture of isomers) |  |  |
| 50 | 430 | 82 | 13 |  | Cc1c(Cl)cccc1Oc1ccc(N2C[C@@H](C(F)(F)F)C[C@H]2CC(=O)O)cc1 |  |  |
|  | > 33000 | > 17000 | > 25000 |  | Cc1ccccc1Cc1ccc(N2C[C@@H](c3ccccc3)C[C@H]2CC(=O)O)cc1 |  |  |
|  | > 16000 | 560 | 6500 |  | O=C(O)C[C@@H]1CCCN1c1ccc(Oc2ccccc2)cc1 |  |  |
|  | > 33000 | 490 |  |  | Cc1ccc(Oc2ccc(N3CCC[C@H]3CC(=O)O)cc2)cc1 |  |  |
| 140 | 1100 | 1700 |  |  | COc1ccc(F)c(-c2ccc(Cc3ccc(N4C[C@H](C(F)(F)F)C[C@H]4CC(=O)O)cc3)c(C)c2)c1 |  |  |
| 83 | 2400 | 260 |  |  | Cc1cccc(Oc2ccc(N3CCC[C@H]3CC(=O)O)cc2)c1 |  |  |
|  | > 33000 | 450 | 1800 |  | Cc1ccccc1COc1ccc(N2CCC[C@H]2CC(=O)O)cn1 |  |  |
| 54 | 710 | 67 | 73 |  | Cc1ccccc1Cc1ccc(N2C[C@@H](C(F)(F)F)C[C@H]2CC(=O)O)cc1 |  |  |
|  | > 33000 | > 17000 |  |  | O=C(O)CC1CCCCN1c1ccc(OCc2ccc(Cl)cc2Cl)cc1 (single isomer, unassigned; enantiomer 2) |  |  |
| 72 | 1300 | 3500 |  |  | O=C(O)C[C@@H]1CCCN1c1ccc(Oc2ccccc2-c2ccccc2)cc1 |  |  |
|  | > 16000 | 6400 |  |  | O=C(O)CC1CCCCCN1c1ccc(OCc2ccc(Cl)cc2Cl)cc1 (single isomer, unassigned; enantiomer 1) |  |  |
|  | > 33000 | 4600 | > 33000 |  | Cc1ccccc1C(=O)c1ccc(N2CCC[C@H]2CC(=O)O)cc1 |  |  |
|  | > 33000 | > 33000 |  |  | O=C(O)CC1CCN(c2ccc(OCc3ccc(Cl)cc3Cl)cc2)C1 (stereo not given) |  |  |
|  | > 33000 | > 33000 |  |  | O=C(O)CC1CCCCN1c1ccc(OCc2ccc(Cl)cc2Cl)cc1 (single isomer, unassigned; enantiomer 1) |  |  |
| 69 | 5600 | 74 | 4400 | 32000 | Cc1ccccc1Oc1ccc(N2CCC[C@H]2CC(=O)O)cc1 |  | 27 |
|  | > 33000 | > 33000 | 23000 |  | Cc1ccccc1Cc1ccc(N2CCC[C@@]2(C)CC(=O)O)cc1 |  |  |
|  | > 16000 | 680 |  |  | O=C(O)C[C@@H]1CCCN1c1ccc(Oc2cccc(Cl)c2)cc1 |  |  |
| 88 | 440 | 260 |  |  | O=C(O)C[C@@H]1CCN1c1ccc(OCc2ccc(Cl)cc2Cl)cc1 |  |  |
|  | > 33000 | 290 |  |  | O=C(O)C[C@@H]1CCCN1c1ccc(Oc2ccc(Cl)cc2)cc1 |  |  |
